High-throughput results as filed in PubChem.
Only some compounds are listed: those with a hit (about 4.6% of all), similar ones and a draw of the others.
Arr AP2 block: inhibitors of beta-arrestin/AP2 binding, primary screen, biochemical, GPCR trafficking, flow cytometry; beta-arrestin 1 C-terminal peptide binding to AP2 beta2-adaptin appendage (human); FITC-arrestin peptide / GST-AP2 beads; AP2 beta2 appendage carries R879A mutation; inhibition, % at 10 µM; 340,000 tested, 0.31% active;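 active means inhibition above a set limit, near 3 SD of compounds lacking own fluorescence, cut at about 54% in these data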
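Material – AP2 appendage R879A on GSH beads · Buffer or medium – PBS with 0.05% Tween 20 and 0.1% BSA · Probe or stimulus – fluorescein-tagged arrestin peptide at 50 nM final · Incubation – compound with beads 12 min RT, then probe 1 h RT · Detection – high-throughput flow cytometry of beads, ex 488, em 535 nm · Evaluation – percent response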
DSG3 Ab inh: inhibitors of pemphigus antibody binding to DSG3, primary screen, biochemical, bead-based, flow cytometry, scFv-GFP | Desmoglein-3 (Homo sapiens), P32926 | DSG3-coupled beads, scFv-anti-DSG3-GFP binding; hits give low values | binding (percent of control), % at 10 µM | 310,000 tested, 0.48% active;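 active means binding more than 3 SD below its plate's average and above zero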;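 further: hits lower antibody fragment binding to DSG3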
NALP3 yeast inh: NALP3 inflammasome inhibitors in reconstituted yeast, primary screen, luminescence, uHTS; 330,000 tested, 0.39% active; inhibition, % at 10 µM; Yeast reconstituted NLRP3/ASC/caspase-1, beta-gal luminescence, 24 h;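 active means inhibition of 50% or more; inactive means inhibition below 50%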
ALR inh: inhibitors of human ALR sulfhydryl oxidase, primary screen, biochemical, H2O2 detection, HRP-luminol luminescence, single point. 290,000 tested, 3.8% active. purified ALR, DTT oxidation. inhibition, % (concentration not given with the values). FAD-linked sulfhydryl oxidase ALR (Homo sapiens), P55789;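 active means mean replicate inhibition above about 79%, with every replicate also reaching it, limit read from the data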
Target sequence (P55789 whole entry, looked up): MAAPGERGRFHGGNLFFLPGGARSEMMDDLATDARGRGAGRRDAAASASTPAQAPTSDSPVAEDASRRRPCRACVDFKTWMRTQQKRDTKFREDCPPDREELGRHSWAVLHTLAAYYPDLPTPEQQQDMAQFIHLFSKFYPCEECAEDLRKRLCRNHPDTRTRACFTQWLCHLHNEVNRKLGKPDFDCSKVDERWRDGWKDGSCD
PolyA inh: polyadenylation inhibitors in yeast reporter cells, primary screen, luminescence, S. cerevisiae; S. cerevisiae SKY197-pL101 polyadenylation reporter, beta-gal luminescence; efflux-impaired pdr1/pdr3 knockout yeast; score 100 = 6 SD above DMSO; activity score, % at 12 µM; 300,000 tested, 0.02% active; AID 1875, 2009;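 active means lowest replicate activity score at least 50, where 100 means six control SD above control mean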;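 further: yeast exposed to compound for 9 h at 30 °C; higher score means more reporter readthrough which indicates perturbed polyadenylation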
NALP1 inh: NALP1 inflammasome inhibitors in reconstituted yeast, colorimetric, S. cerevisiae, triplicate retest | S. cerevisiae NALP1/ASC/caspase-1 growth, X-gal OD620, 72 h | 280,000 tested, 0.61% active | inhibition, % at 10 µM; in the data active means inhibition mostly above about 24%, no sharp cut-off; inactive means mostly below about 32%
NALP3 confirm: NALP3 inhibitors retested in yeast, confirmation, luminescence, single concentration; shares compounds with NALP3 yeast inh; yeast expressing human NALP3; inhibition, % at 10 µM; 1,300 tested, 81% active; in the data active means inhibition above about 48%
Casp1-ASC yeast: CASP1-PYCARD signaling inhibition in yeast, confirmatory test, counterassay for NLRP3 inhibitor program, one-dose. AID 488784, 2010. shares compounds with NALP3 yeast inh. yeast expressing Caspase-1-ASC, luminescence counter screen. inhibition, % at 10 µM. 1,000 tested, 66% active
NALP3 retest: NALP3 inhibitors in yeast, repeat test, confirmation, luminescence, single concentration, retest; shares compounds with NALP3 yeast inh; yeast expressing human NALP3, luminescence read-out; inhibition, % at 10 µM; 1,000 tested, 53% active
Large screens that a line does not name were inactive (follow-up assays come after a bar, where shown); ! = not confirmed by another sample. Unless noted, no stated cut-off is given here; in the data, active means inhibition above about 50%; inactive means the rest.

O=c1c(O)c(-c2cccs2)oc2ccccc12	NALP3 yeast inh 67.4 (no result: DSG3 Ab inh) | NALP3 confirm 86.5 | Casp1-ASC yeast 78.5 | NALP3 retest 73.3
CSc1ccccc1NC(=O)c1ccccc1C	none
O=S(=O)(c1ccc(F)cc1)N1CCC2(CC1)OCCN2S(=O)(=O)c1cccs1	none (no result: NALP1 inh)
Cc1ccc(C(=O)NNC(=S)NC(=O)c2ccc(Cl)cc2)cc1	NALP3 yeast inh 71 | NALP3 confirm 78 | Casp1-ASC yeast 74 | NALP3 retest 72
CCCCCCCCCCCCCCCCn1cc[n+](C)c1	NALP3 yeast inh 61, NALP1 inh 94! | NALP3 confirm 72
COc1cccc2cc(-c3ccccc3)c(=O)oc12	NALP3 yeast inh 54 | NALP3 confirm 72 | Casp1-ASC yeast 58 | NALP3 retest 50
CCc1ccc(C(=O)NNc2ccc(C)c(Cl)c2)cc1	NALP3 yeast inh 53 | NALP3 confirm 53 | Casp1-ASC yeast inactive | NALP3 retest inactive
CC(C)NC(=O)CSc1nc(Cc2ccccc2)nc2ccccc12	none (no result: ALR inh)
O=c1c2ccccc2nc(-c2ccc([N+](=O)[O-])cc2)n1O	NALP3 yeast inh 58, PolyA inh inconclusive | NALP3 confirm 74 | Casp1-ASC yeast 51 | NALP3 retest 58
COc1ccccc1OCc1cc(C(=O)N2CCN(C)C(c3ccccc3)C2)no1 (stereo unspecified)	none
CCc1noc(C)c1C(=O)Nc1nc2c(F)cc(F)cc2s1	NALP3 yeast inh 72 (no result: PolyA inh, NALP1 inh) | NALP3 confirm 76 | Casp1-ASC yeast 79 | NALP3 retest 67
CC1(CNC(=O)C(=O)NCC2(C)CO2)CO1 (stereo unspecified)	none (no result: NALP3 yeast inh, ALR inh, PolyA inh, NALP1 inh)
Cc1ccc(NC(=O)CN(C)C(=O)Cc2c[nH]c3ccccc23)cc1	none (no result: DSG3 Ab inh, PolyA inh, NALP1 inh)
O=C(CSc1ncc(-c2ccccc2)[nH]1)Nc1ccccc1F	none
O=C(CCC(=O)c1ccc(Cl)cc1)OCc1nc2ccsc2c(=O)[nH]1	none (no result: NALP1 inh)
Cc1cc(Cl)c2oc(C(=O)N(C)Cc3ccon3)c(C)c2c1	NALP3 yeast inh 50, NALP1 inh 42 | NALP3 confirm 48 | Casp1-ASC yeast inactive | NALP3 retest inactive
O=C(NC(=S)Nc1cccc([N+](=O)[O-])c1)c1ccccc1	NALP3 yeast inh 50.9 | NALP3 confirm 63.6 | Casp1-ASC yeast inactive | NALP3 retest inactive
O=C(NCc1ccc(Cl)cc1)[C@@H]1CCCN1S(=O)(=O)c1ccc(Cl)cc1	none (no result: ALR inh, PolyA inh, NALP1 inh)
CCC(NC(=O)Cc1c(C)c2ccc(OC)c(C)c2oc1=O)C(=O)NC(Cc1ccc(Cl)cc1)C(=O)O (stereo unspecified)	none
CC(=O)n1cc([C@@H]2C=C(C(=O)NCc3ccccc3)O[C@H](OCCCCO)C2)c2ccccc21	NALP3 yeast inh 89 | NALP3 confirm inactive | Casp1-ASC yeast inactive | NALP3 retest inactive
c1ccc(-c2nc3ccccc3[nH]2)cc1	none
CC(OC(=O)CCN=C1NS(=O)(=O)c2ccccc21)C(=O)Nc1ccc(F)c(F)c1F (stereo unspecified)	none (no result: NALP1 inh)
N/C(Cc1ccc(Cl)cc1)=N\OC(=O)c1cccc2ccccc12	NALP3 yeast inh 57 | NALP3 confirm 45 | Casp1-ASC yeast 55 | NALP3 retest 51
